Data on 15 compounds can be found in ChEMBL document CHEMBL1649093, “Phthalazinone pyrazoles as potent, selective, and orally bioavailable inhibitors of Aurora-A kinase” (J Med Chem, 2011).

Sequence of Aurora kinase B (Q96GD4 whole entry): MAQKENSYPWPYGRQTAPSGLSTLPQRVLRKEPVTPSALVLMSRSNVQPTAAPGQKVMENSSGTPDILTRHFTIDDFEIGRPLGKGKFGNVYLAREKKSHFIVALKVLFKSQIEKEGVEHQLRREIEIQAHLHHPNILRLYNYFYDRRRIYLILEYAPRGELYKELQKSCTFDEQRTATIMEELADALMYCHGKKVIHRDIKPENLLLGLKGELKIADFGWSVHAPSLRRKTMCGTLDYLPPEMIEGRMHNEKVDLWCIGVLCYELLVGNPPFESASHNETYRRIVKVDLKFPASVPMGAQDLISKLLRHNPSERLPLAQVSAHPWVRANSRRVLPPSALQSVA

For one experiment, the target named is T1, Aurora kinase A (Homo sapiens, UniProt O14965).
T1 sequence (O14965 whole entry): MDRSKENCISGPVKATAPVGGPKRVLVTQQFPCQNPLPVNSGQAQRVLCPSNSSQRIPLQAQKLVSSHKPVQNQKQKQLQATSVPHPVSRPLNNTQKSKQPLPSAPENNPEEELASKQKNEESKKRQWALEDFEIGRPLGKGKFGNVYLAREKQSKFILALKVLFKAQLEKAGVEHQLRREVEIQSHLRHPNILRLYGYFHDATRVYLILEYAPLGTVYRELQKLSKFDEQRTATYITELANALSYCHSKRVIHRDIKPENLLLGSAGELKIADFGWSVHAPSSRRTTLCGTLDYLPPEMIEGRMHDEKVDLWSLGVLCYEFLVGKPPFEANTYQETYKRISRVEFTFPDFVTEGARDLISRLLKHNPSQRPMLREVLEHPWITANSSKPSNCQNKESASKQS
In words: Inhibition of Aurora A by ELISA.
Settings: not given
The method, boiled down: (§1)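 ELISA on plates coated with GST fusion carrying histone H3 residues 1-15, blocked with 1 mg/mL I-block. Aurora-A or Aurora-B kinase reacted with compound and 30 μM ATP in kinase buffer with 1 μg/mL I-block; stopped after 40 min with 25 mM EDTA. Phosphorylation read with anti-phospho-histone H3 (Ser10) 6G3 mAb. IC50 from triplicate averages.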
Background: An ELISA detects its analyte on a solid surface through an enzyme-linked reagent.
Broadly, the IC50 is the concentration at which inhibition is half-maximal. `COc1cccc(Cn2nc(Nc3cc(C)[nH]n3)c3ccccc3c2=O)c1` showed an IC50 of 0.036 µM.
`COc1cccc(C(=O)Cn2nc(Nc3cc(C)[nH]n3)c3ccccc3c2=O)c1` yielded an IC50 of 0.1 µM.
`Cc1cc(Nc2nn(-c3ccc(Cl)cc3)c(=O)c3ccccc23)n[nH]1` registered an IC50 of 0.093 µM.
Take `Cc1cc(Nc2nn(-c3ccc(F)cc3)c(=O)c3ccccc23)n[nH]1`: the half-maximal inhibitory concentration (IC50) was 0.037 µM.
Take `Cc1cc(Nc2nn(-c3ccc(C(C)(C)C)cc3)c(=O)c3ccccc23)n[nH]1`: the IC50 was determined as 0.24 µM.
The compound `Cc1cccc(-n2nc(Nc3cc(C)[nH]n3)c3ccccc3c2=O)c1` yielded an IC50 of 0.024 µM.
The same measure, in the same setting: the value for `Cc1cc(Nc2nn(Cc3csc(C)n3)c(=O)c3ccccc23)n[nH]1` was 0.12 µM; that for `Cc1cc(Nc2nn(Cc3cc(F)ccc3F)c(=O)c3ccccc23)n[nH]1` was 0.025 µM; that for `Cc1cc(Nc2nn(Cc3cc(F)cc(F)c3)c(=O)c3ccccc23)n[nH]1` was 0.049 µM.
`Cc1cc(Nc2nn(Cc3cccnc3)c(=O)c3ccccc23)n[nH]1`: half-maximal inhibition (IC50) required 0.017 µM.
On the same count and under the same terms, the value for `Cc1cc(Nc2nn(CC(=O)c3ccc(C(F)(F)F)cc3)c(=O)c3ccccc23)n[nH]1` was 0.72 µM; that for `Cc1cc(Nc2nn(Cc3ccncc3)c(=O)c3ccccc23)n[nH]1` was 0.27 µM; that for `Cc1ccc(-n2nc(Nc3cc[nH]n3)c3ccccc3c2=O)cc1` was 1 µM.
`Cc1ccc(-n2nc(Nc3cc(C)[nH]n3)c3ccccc3c2=O)cc1` displayed an IC50 of 0.023 µM.
Take `O=c1c2ccccc2c(Nc2n[nH]c3ccccc23)nn1-c1ccccc1`: the midpoint of inhibition, the IC50, lay at 14 µM.

Another experiment concerns the target Aurora kinase B (Homo sapiens, UniProt Q96GD4). The experiment in a line: Inhibition of Aurora B by ELISA.
Settings: not given
The method, boiled down: as §1
Turning to `COc1cccc(Cn2nc(Nc3cc(C)[nH]n3)c3ccccc3c2=O)c1`, 28 µM corresponded to half-maximal inhibition (IC50).
Same read-out and setting: in the case of `COc1cccc(C(=O)Cn2nc(Nc3cc(C)[nH]n3)c3ccccc3c2=O)c1` it was 67 µM; in that of `Cc1cc(Nc2nn(-c3ccc(Cl)cc3)c(=O)c3ccccc23)n[nH]1`, above 100 µM; in that of `Cc1cc(Nc2nn(-c3ccc(F)cc3)c(=O)c3ccccc23)n[nH]1`, above 100 µM.
`Cc1cc(Nc2nn(-c3ccc(C(C)(C)C)cc3)c(=O)c3ccccc23)n[nH]1` gave an IC50 above 50 µM.
In turn, `Cc1cccc(-n2nc(Nc3cc(C)[nH]n3)c3ccccc3c2=O)c1` had a 50% inhibitory concentration (IC50) above 100 µM.
`Cc1cc(Nc2nn(Cc3csc(C)n3)c(=O)c3ccccc23)n[nH]1` showed an IC50 of 24 µM.
Turning to `Cc1cc(Nc2nn(Cc3cc(F)ccc3F)c(=O)c3ccccc23)n[nH]1`, the IC50 was above 100 µM.
Still for that read-out and setting: the value for `Cc1cc(Nc2nn(Cc3cc(F)cc(F)c3)c(=O)c3ccccc23)n[nH]1` was above 100 µM; that for `Cc1cc(Nc2nn(Cc3cccnc3)c(=O)c3ccccc23)n[nH]1` was 12.7 µM; that for `Cc1cc(Nc2nn(CC(=O)c3ccc(C(F)(F)F)cc3)c(=O)c3ccccc23)n[nH]1` was above 100 µM.
As for `Cc1cc(Nc2nn(Cc3ccncc3)c(=O)c3ccccc23)n[nH]1`, half-maximal inhibition (IC50) was put at 27 µM.
On the same count and under the same terms, the value for `Cc1ccc(-n2nc(Nc3cc(C)[nH]n3)c3ccccc3c2=O)cc1` was above 100 µM.

For a further experiment, the system named is HCT-116. In words: Cytotoxicity against human HCT116 cells after 5 days by celltiter-glo assay. The experiment is classed as functional, cell-based. The following applies: HCT-116, 120 h.
With `COc1cccc(Cn2nc(Nc3cc(C)[nH]n3)c3ccccc3c2=O)c1`, half-maximal inhibition (IC50) required 0.66 µM.
In the case of `COc1cccc(C(=O)Cn2nc(Nc3cc(C)[nH]n3)c3ccccc3c2=O)c1`, the IC50 came to 2.7 µM.
`Cc1cc(Nc2nn(-c3ccc(Cl)cc3)c(=O)c3ccccc23)n[nH]1` yielded an IC50 of 0.82 µM.
The same measure, in the same setting: in the case of `Cc1cc(Nc2nn(-c3ccc(F)cc3)c(=O)c3ccccc23)n[nH]1` it was 0.8 µM; in that of `Cc1cc(Nc2nn(-c3ccc(C(C)(C)C)cc3)c(=O)c3ccccc23)n[nH]1`, 0.06 µM; in that of `Cc1cccc(-n2nc(Nc3cc(C)[nH]n3)c3ccccc3c2=O)c1`, 2.3 µM.
Compound `Cc1cc(Nc2nn(Cc3csc(C)n3)c(=O)c3ccccc23)n[nH]1` returned an IC50 of 4.18 µM.
Same read-out and setting: in the case of `Cc1cc(Nc2nn(Cc3cc(F)ccc3F)c(=O)c3ccccc23)n[nH]1` it was 0.57 µM; in that of `Cc1cc(Nc2nn(Cc3cc(F)cc(F)c3)c(=O)c3ccccc23)n[nH]1`, 0.5 µM; in that of `Cc1cc(Nc2nn(Cc3cccnc3)c(=O)c3ccccc23)n[nH]1`, 2.9 µM.
Compound `Cc1cc(Nc2nn(CC(=O)c3ccc(C(F)(F)F)cc3)c(=O)c3ccccc23)n[nH]1` registered a half-maximal inhibitory concentration (IC50) above 30 µM.
The same measure, in the same setting: the value for `Cc1cc(Nc2nn(Cc3ccncc3)c(=O)c3ccccc23)n[nH]1` was 20.2 µM; that for `Cc1ccc(-n2nc(Nc3cc(C)[nH]n3)c3ccccc3c2=O)cc1` was 0.24 µM.

The next experiment concerns COLO 205. In words: Cytotoxicity against human COLO205 cells. The experiment is classed as functional, cell-based.
Settings: not given
On to `COc1cccc(Cn2nc(Nc3cc(C)[nH]n3)c3ccccc3c2=O)c1`, for which the IC50 stood at 3.6 µM.
On the same count and under the same terms, the value for `COc1cccc(C(=O)Cn2nc(Nc3cc(C)[nH]n3)c3ccccc3c2=O)c1` was above 30 µM.
Still for that read-out and setting: in the case of `Cc1cc(Nc2nn(-c3ccc(Cl)cc3)c(=O)c3ccccc23)n[nH]1` it was 2.2 µM; in that of `Cc1cc(Nc2nn(-c3ccc(F)cc3)c(=O)c3ccccc23)n[nH]1`, 1.6 µM.
`Cc1cccc(-n2nc(Nc3cc(C)[nH]n3)c3ccccc3c2=O)c1` displayed a half-inhibitory concentration (IC50) of 3.2 µM.
Compound `Cc1cc(Nc2nn(Cc3csc(C)n3)c(=O)c3ccccc23)n[nH]1` had an IC50 above 30 µM.
In the case of `Cc1cc(Nc2nn(Cc3cc(F)ccc3F)c(=O)c3ccccc23)n[nH]1`, the IC50 was 3.8 µM.
The compound `Cc1cc(Nc2nn(Cc3cc(F)cc(F)c3)c(=O)c3ccccc23)n[nH]1` had an IC50 of 2.3 µM.
On the same count and under the same terms, the value for `Cc1cc(Nc2nn(Cc3cccnc3)c(=O)c3ccccc23)n[nH]1` was 4.1 µM.
Compound `Cc1cc(Nc2nn(CC(=O)c3ccc(C(F)(F)F)cc3)c(=O)c3ccccc23)n[nH]1` yielded an IC50 above 30 µM.
In turn, `Cc1cc(Nc2nn(Cc3ccncc3)c(=O)c3ccccc23)n[nH]1` displayed a 50% inhibitory concentration (IC50) of 13 µM.
On the same count and under the same terms, in the case of `Cc1ccc(-n2nc(Nc3cc(C)[nH]n3)c3ccccc3c2=O)cc1` it was 3.6 µM.

The next experiment deals with MCF7. In words: Cytotoxicity against human MCF7 cells. The experiment is classed as functional, cell-based.
Settings: not given
For `COc1cccc(Cn2nc(Nc3cc(C)[nH]n3)c3ccccc3c2=O)c1`, the IC50 was above 30 µM.
`COc1cccc(C(=O)Cn2nc(Nc3cc(C)[nH]n3)c3ccccc3c2=O)c1` had an IC50 above 30 µM.
Still for that read-out and setting: in the case of `Cc1cc(Nc2nn(-c3ccc(Cl)cc3)c(=O)c3ccccc23)n[nH]1` it was 11.4 µM; in that of `Cc1cc(Nc2nn(-c3ccc(F)cc3)c(=O)c3ccccc23)n[nH]1`, 1.6 µM.
Turning to `Cc1cc(Nc2nn(-c3ccc(C(C)(C)C)cc3)c(=O)c3ccccc23)n[nH]1`, half-maximal inhibition (IC50) required 0.78 µM.
As to `Cc1cccc(-n2nc(Nc3cc(C)[nH]n3)c3ccccc3c2=O)c1`, 2.9 µM corresponded to half-maximal inhibition (IC50).
For `Cc1cc(Nc2nn(Cc3csc(C)n3)c(=O)c3ccccc23)n[nH]1`, the IC50 was above 30 µM.
The same measure, in the same setting: in the case of `Cc1cc(Nc2nn(Cc3cc(F)ccc3F)c(=O)c3ccccc23)n[nH]1` it was above 30 µM; in that of `Cc1cc(Nc2nn(Cc3cc(F)cc(F)c3)c(=O)c3ccccc23)n[nH]1`, 2.6 µM.
`Cc1cc(Nc2nn(Cc3cccnc3)c(=O)c3ccccc23)n[nH]1` had an IC50 of 13.4 µM.
`Cc1cc(Nc2nn(CC(=O)c3ccc(C(F)(F)F)cc3)c(=O)c3ccccc23)n[nH]1`: the IC50 is above 30 µM.
Same read-out and setting: the value for `Cc1cc(Nc2nn(Cc3ccncc3)c(=O)c3ccccc23)n[nH]1` was above 30 µM; that for `Cc1ccc(-n2nc(Nc3cc(C)[nH]n3)c3ccccc3c2=O)cc1` was above 30 µM.

Tested on in the next experiment: not listed separately
In words: Selectivity for Aurora A over Aurora B.
Settings: not given
Regarding `COc1cccc(Cn2nc(Nc3cc(C)[nH]n3)c3ccccc3c2=O)c1`, the Selectivity ratio is above 1000.
In the case of `COc1cccc(C(=O)Cn2nc(Nc3cc(C)[nH]n3)c3ccccc3c2=O)c1`, the Selectivity ratio was above 1000.
On to `Cc1cc(Nc2nn(-c3ccc(Cl)cc3)c(=O)c3ccccc23)n[nH]1`, for which the Selectivity ratio was above 1000.
Same read-out and setting: the value for `Cc1cc(Nc2nn(-c3ccc(C(C)(C)C)cc3)c(=O)c3ccccc23)n[nH]1` was above 1000; that for `Cc1cccc(-n2nc(Nc3cc(C)[nH]n3)c3ccccc3c2=O)c1` was above 1000; that for `Cc1cc(Nc2nn(Cc3cc(F)cc(F)c3)c(=O)c3ccccc23)n[nH]1` was above 1000.
Take `Cc1cc(Nc2nn(CC(=O)c3ccc(C(F)(F)F)cc3)c(=O)c3ccccc23)n[nH]1`: the Selectivity ratio is above 1000.
As for `Cc1ccc(-n2nc(Nc3cc[nH]n3)c3ccccc3c2=O)cc1`, the Selectivity ratio is above 1000.
On to `Cc1ccc(-n2nc(Nc3cc(C)[nH]n3)c3ccccc3c2=O)cc1`, for which the Selectivity ratio was above 1000.
`O=c1c2ccccc2c(Nc2n[nH]c3ccccc23)nn1-c1ccccc1`: the Selectivity ratio is above 1000.
